Data published in ChEMBL document CHEMBL2396554, “Synthesis and biological evaluation of metabolites of 2-n-butyl-9-methyl-8-[1,2,3]triazol-2-yl-9H-purin-6-ylamine (ST1535), a potent antagonist of the A2A adenosine receptor for the treatment of Parkinson's disease” (J Med Chem, 2013).
Calls of active or inactive are those of the source. No cut-off for these calls is given here.

Legend:
Adenosine receptor A2a [1] = biological target: T1, Adenosine receptor A2a (Homo sapiens, UniProt P29274); assay: Displacement of [3H]ZM241385 from human recombinant adenosine A2A receptor expressed in HEK293 cells after 1 hr by competitive binding assay; type: cell-based
T1 sequence (P29274 whole entry): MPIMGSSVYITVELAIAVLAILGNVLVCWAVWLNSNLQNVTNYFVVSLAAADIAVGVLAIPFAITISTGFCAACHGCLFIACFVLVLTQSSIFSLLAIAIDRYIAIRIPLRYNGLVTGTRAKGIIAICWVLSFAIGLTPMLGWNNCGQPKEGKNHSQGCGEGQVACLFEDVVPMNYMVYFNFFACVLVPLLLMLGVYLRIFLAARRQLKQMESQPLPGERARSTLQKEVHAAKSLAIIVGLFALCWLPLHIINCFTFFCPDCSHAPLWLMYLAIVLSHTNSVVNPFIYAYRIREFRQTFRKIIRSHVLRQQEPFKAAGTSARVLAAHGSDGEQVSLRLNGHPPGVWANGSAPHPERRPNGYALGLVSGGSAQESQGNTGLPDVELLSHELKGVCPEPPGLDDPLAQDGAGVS
Outline: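 HEK293 membranes expressing human A2A receptor pretreated with 2 IU/mL adenosine deaminase, 30 min at 37 °C. Competition with [3H]ZM241385 at its Kd (2 nM) using 5–10 µg protein and test compound 0.01–10,000 nM, 1 h at 4 °C in 50 mM Tris-HCl pH 7.4, 10 mM MgCl2. Nonspecific binding with 10 µM unlabeled ZM241385. Ki via Cheng–Prusoff; four experiments in triplicate.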

Adenosine receptor A1 = biological target: T2, Adenosine receptor A1 (Homo sapiens, UniProt P30542); assay: Displacement of [3H]DPCPX from human recombinant adenosine A1 receptor expressed in CHO-K1 cells after 60 mins; type: cell-based
T2 sequence (P30542 whole entry): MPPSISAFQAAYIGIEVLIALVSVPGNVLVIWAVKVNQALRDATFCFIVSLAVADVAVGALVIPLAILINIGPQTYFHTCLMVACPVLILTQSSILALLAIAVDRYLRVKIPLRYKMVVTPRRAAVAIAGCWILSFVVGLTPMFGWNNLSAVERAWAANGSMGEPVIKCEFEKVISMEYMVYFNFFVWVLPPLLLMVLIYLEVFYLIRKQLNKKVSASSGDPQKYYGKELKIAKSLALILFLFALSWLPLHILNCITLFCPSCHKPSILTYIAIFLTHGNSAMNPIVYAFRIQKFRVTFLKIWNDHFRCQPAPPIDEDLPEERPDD

[2] = biological target: T3, Adenosine receptor A3 (Homo sapiens) (UniProt P0DMS8); assay: Binding affinity to human adenosine A3 receptor
T3 sequence (whole entry): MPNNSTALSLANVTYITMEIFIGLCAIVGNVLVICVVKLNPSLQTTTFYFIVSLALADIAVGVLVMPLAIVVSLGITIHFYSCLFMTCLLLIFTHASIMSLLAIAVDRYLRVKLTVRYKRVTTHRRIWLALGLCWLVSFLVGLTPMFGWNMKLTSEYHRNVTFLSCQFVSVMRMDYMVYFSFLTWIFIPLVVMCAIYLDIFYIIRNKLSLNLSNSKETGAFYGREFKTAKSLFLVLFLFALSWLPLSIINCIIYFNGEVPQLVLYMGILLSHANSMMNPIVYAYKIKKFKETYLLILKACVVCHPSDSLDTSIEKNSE

Adenosine receptor A2a [3] = biological target: T1, Adenosine receptor A2a; assay: Inhibition of human recombinant adenosine A2A receptor expressed in HEK293 cells at 10 uM; type: cell-based
[4] = biological target: T3, Adenosine receptor A3 (Homo sapiens); assay: Inhibition of human adenosine A3 receptor at 10 uM
[5] = biological target: T4, Adenosine receptor A1 (Homo sapiens) (UniProt P30542); assay: Inhibition of human recombinant adenosine A1 receptor expressed in CHO-K1 cells at 10 uM; type: cell-based
T4 sequence (whole entry): T2 sequence (P30542 whole entry)

Mus musculus [6] = assay: Induction of striatal movement in CD1 mouse at 20 to 200 mg/kg, po after 60 to 240 mins by Irwin test; type: functional, organism-based
Outline: (§1)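 Irwin test in CD-1 mice, 5–6 weeks old, 4 per group. Compounds suspended in 0.1% Tween 80 in 0.5% CMC and given orally at 20, 100 and 200 mg/kg in 10 mL/kg. Behaviour recorded by camera at 60 and 240 min after dosing; stereotypies scored: sniffing (limbic), licking and biting (striatal).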

Mus musculus [7] = assay: Induction of limbic movement in CD1 mouse at 20 to 200 mg/kg, po after 60 to 240 mins by Irwin test; type: functional, organism-based; details: Limbic system; outline: as §1
Adenosine receptor A2a [8] = biological target: T1, Adenosine receptor A2a; assay: Antagonist activity at human adenosine A2A receptor expressed in HEK293 cells assessed as inhibition of NECA-induced cAMP accumulation incubated for 10 mins prior to NECA addition; type: functional, cell-based
Outline: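 HEK-293 cells stably expressing human A2A, plated 48 h ahead. They were pretreated 10 min at 37 °C with 0.5 mM Ro20-1724 and 2 IU/mL adenosine deaminase, then compound (10^-4 to 10^-10 M) for 10 min at 37 °C, then 100 nM NECA for 20 min. cAMP was extracted and measured by enzyme immunoassay. IC50 came from nonlinear regression of four independent experiments.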

Row | Ki (Adenosine receptor A1) [nM] | Activity [2] | inhibition (Adenosine receptor A2a [3]) | inhibition [4] [%] | inhibition [5] | IC50 (Adenosine receptor A2a [8]) [nM] | SMILES | Ki (Adenosine receptor A2a [1]) [nM] | Activity (Mus musculus [6]) | Activity (Mus musculus [7])
1 | – | – | – | – | – | – | CCC(O)Cc1nc(N)c2nc(-n3nccn3)n(C)c2n1 (configuration not stated) | 64 | – | –
2 | 53 | – | – | – | – | – | C[C@H](O)CCc1nc(N)c2nc(-n3nccn3)n(C)c2n1 | – | – | –
3 | 150 | inactive | Active | 47 | Active | – | Cn1c(-n2nccn2)nc2c(N)nc(CCCCO)nc21 | – | – | –
4 | – | inactive | Active | 56 | Active | – | CC(=O)CCc1nc(N)c2nc(-n3nccn3)n(C)c2n1 | – | Active | Active
5 | 160 | inactive | Active | 55 | Active | – | CCCC(O)c1nc(N)c2nc(-n3nccn3)n(C)c2n1 (racemic) | – | Active | Active
6 | 100 | – | – | – | – | 430 | CCCCc1nc(N)c2nc(-n3nccn3)n(C)c2n1 [ST1535] | – | – | –

Row | SMILES | Ki (Adenosine receptor A1) [nM] | Activity [2] | inhibition (Adenosine receptor A2a [3]) | inhibition [4] [%] | inhibition [5] | IC50 (Adenosine receptor A2a [8]) [nM] | Ki (Adenosine receptor A2a [1]) [nM] | Activity (Mus musculus [6]) | Activity (Mus musculus [7])
7 | C[C@@H](O)CCc1nc(N)c2nc(-n3nccn3)n(C)c2n1 | 34 | – | – | – | – | – | 7.5 | – | –
8 | CC(O)CCc1nc(N)c2nc(-n3nccn3)n(C)c2n1 (racemic) | 34 | inactive | Active | 61 | Active | – | 8.4 | Active | Active
